Results as given in ChEMBL document CHEMBL4622973, “Discovery of Potent Small-Molecule SIRT6 Activators: Structure-Activity Relationship and Anti-Pancreatic Ductal Adenocarcinoma Activity” (J Med Chem, 2020).
Active and inactive are the calls of the source. The calls are words filed in the database; no cut-off is given here.

How the values were obtained:
[1] = target: T1, NAD-dependent protein deacylase sirtuin-6 (Homo sapiens, UniProt Q8N6T7); assay: Activation of N-terminal his-tagged human SIRT6 expressed in Escherichia coli M15 [pREP4] assessed as increase in peptide demyristoylation incubated for 120 mins using Ac-EALPKK(Myr)-AMC substrate by FDL assay relative to control
T1 sequence (Q8N6T7 whole entry): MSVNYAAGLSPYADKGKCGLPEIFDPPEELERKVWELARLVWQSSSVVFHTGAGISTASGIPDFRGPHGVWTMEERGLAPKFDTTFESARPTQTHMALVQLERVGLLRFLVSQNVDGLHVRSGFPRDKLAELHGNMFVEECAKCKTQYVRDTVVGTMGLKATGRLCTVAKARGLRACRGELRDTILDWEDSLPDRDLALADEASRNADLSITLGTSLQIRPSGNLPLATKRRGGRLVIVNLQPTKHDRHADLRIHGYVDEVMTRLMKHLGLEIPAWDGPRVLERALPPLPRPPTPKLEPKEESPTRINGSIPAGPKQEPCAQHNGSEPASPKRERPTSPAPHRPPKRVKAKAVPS
In short: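 Demyristoylation: 1 µM recombinant SIRT6 preincubated with compound for 20 min at 37 °C in 50 mM Tris-HCl pH 8.0, BSA 1 mg/mL, 1 mM DTT, with 10 µM Ac-EALPKK(Myr)-AMC. Fluorescence read. Mean ± s.d., triplicate wells, three independent experiments.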

HepG2 = assay: Antiproliferative activity against human HepG2 cells assessed as reduction in cell viability incubated for 72 hrs by MTT assay; type: functional, cell-based
SK-OV-3 = assay: Antiproliferative activity against human SKOV3 cells assessed as reduction in cell viability incubated for 72 hrs by MTT assay; type: functional, cell-based
MIA PaCa-2 = assay: Inhibition of colony formation in human MIAPaCa2 cells incubated for 9 to 18 days by crystal violet staining based assay; type: functional, cell-based
In short: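 Cells are seeded per well at the line-specific density: BXPC-3 750, PANC-1 500, AsPC-1 2200, MIAPaCa-2 500. Compound at several concentrations is added after 24 h. Incubation runs 9–18 days (BXPC-3 18 days, PANC-1 14 days). Cells are then fixed with 4% paraformaldehyde and stained with crystal violet, and colonies of more than 50 cells are counted.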

BXPC-3 [2] = assay: Antiproliferative activity against human BxPC3 cells at 3.3 to 10 uM incubated for 24 hrs by EdU incorporation assay; type: functional, cell-based
In short: (§1)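 Cells seeded per well at 8000 (BXPC-3) or 4600 (PANC-1), then treated with a concentration series for 24 h. EdU incorporation detected with an EdU-Apollo kit, with Hoechst counterstain. EdU-positive cells counted by high-content imaging across 10 fields.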

PANC-1 [3] = assay: Antiproliferative activity against human PANC1 cells at 3.3 to 10 uM incubated for 24 hrs by EdU incorporation assay; type: functional, cell-based; in short: as §1
BXPC-3 [4] = assay: Induction of apoptosis in human BxPC3 cells incubated for 48 hrs by propidium iodide and Annexin V-FITC staining based flow cytometry; type: functional, cell-based
In short: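 PANC-1 and BXPC-3 cells seeded in 6-well plates and treated with a concentration series for 48 h. Stained with Annexin V-FITC and propidium iodide for 10 min in the dark. Annexin V+ populations measured by flow cytometry.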

[5] = target: T1, NAD-dependent protein deacylase sirtuin-6; assay: Binding affinity to SIRT6 in human BxPC3 cells assessed as protection of SIRT6 protein from temperature-dependent degradation at 25 uM incubated for 72 hrs by CETSA; type: cell-based; conditions: BXPC-3
In short: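 Cells treated with compound (25 μM) or DMSO for 72 h, washed, resuspended in PBS with protease inhibitor cocktail, split into aliquots heated 3 min at a temperature gradient. Lysed by three freeze–thaw cycles, centrifuged at 4 °C for 15 min; soluble SIRT6 in supernatant detected by western blot. Triplicate.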

[6] = target: T1, NAD-dependent protein deacylase sirtuin-6; assay: […] in human PANC1 cells assessed as reduction in H3K56ac levels incubated for 72 hrs by Western blot analysis; type: cell-based; conditions: PANC-1
In short: (§2)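 Cells incubated 72 h with various compound concentrations; whole-cell RIPA lysates with protease inhibitors, BCA-normalised, separated on 12% SDS-PAGE, transferred to PVDF, blocked in 5% milk or BSA. Probed 10 h at 4 °C with antibodies to SIRT6, acetyl-H3K9/K18/K56, total H3, Lin28b, Myc, IGF2BP3, β-actin; HRP secondary, chemiluminescent detection.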

[7] = target: T1, NAD-dependent protein deacylase sirtuin-6; assay: […] in human PANC1 cells assessed as reduction in IGF2BP3 expression levels at 25 uM incubated for 72 hrs by Western blot analysis; type: cell-based; conditions: PANC-1; in short: as §2
PANC-1 [8] = assay: Antitumor activity against human PANC1 cells xenografted in BALB/c nude mouse assessed as slowing of tumor growth at 100 to 150 mg/kg/day, po for 30 days; type: functional, organism-based
In short: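 Female BALB/c nude mice, 6-8 weeks old, injected subcutaneously in the right flank with 5×10^6–1×10^7 PANC-1 cells. At 130-150 mm³, mice randomized into 4 groups (n = 6) and dosed orally once daily for 30 days against vehicle. Tumor volume followed over time. Inhibition rate assessed against control.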

[9] = target: T1, NAD-dependent protein deacylase sirtuin-6; assay: In-vivo activation of SIRT6 in BALB/c nude mouse xenografted with human PANC1 cells assessed as reduction in Lin28b expression at 150 mg/kg/day, po for 30 days by IHC analysis; type: functional, organism-based; conditions: PANC-1
In short: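 Female BALB/c nude mice (6–8 weeks) bearing subcutaneous PANC-1 xenografts (5×10⁶–1×10⁷ cells, right flank), randomised at 130–150 mm³ tumours; oral dosing daily for 30 days versus vehicle (n=6). Tumour tissue stained by immunohistochemistry.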

[10] = Tmax in Sprague-Dawley rat at 10 mg/kg, po after 0.083 to 24 hrs by LC-MS/MS analysis; type: ADME, organism-based; conditions: in vivo
In short: (§3)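 Male Sprague-Dawley rats, 6–8 weeks old, received a single dose of 10 mg/kg p.o. or 2 mg/kg i.v. The vehicle was 5% DMSO, 10% Solutol and 85% saline at pH 7. Blood was taken by cardiac puncture at 0.083–24 h (p.o.) or 0.25–24 h (i.v.), and plasma was measured by LC-MS/MS. Values are mean ± SD, n = 3.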

[11] = AUC (0 to t) in Sprague-Dawley rat at 10 mg/kg, po after 0.083 to 24 hrs by LC-MS/MS analysis; type: ADME, organism-based; conditions: in vivo
In short: (§4)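 Male Sprague-Dawley rats, 6-8 weeks old. Dosing solution of 10 (PO) or 2 (IV) mg/mL in 5% DMSO, 10% Solutol and 85% saline, pH 7. Blood taken by cardiac puncture at 0.083–24 h (PO) or 0.25–24 h (IV). Plasma levels measured by LC-MS/MS. Values are mean ± SD, n = 3.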

[12] = AUC (0 to infinity) in Sprague-Dawley rat at 10 mg/kg, po after 0.083 to 24 hrs by LC-MS/MS analysis; type: ADME, organism-based; design: dose 10 mg/kg, time infinity, route oral; conditions: in vivo; in short: as §4
[13] = Oral bioavailability in Sprague-Dawley rat at 10 mg/kg after 0.083 to 24 hrs by LC-MS/MS analysis; type: ADME, organism-based; conditions: in vivo; in short: as §3
[14] = Clearance in Sprague-Dawley rat at 2 mg/kg, iv after 0.25 to 24 hrs by LC-MS/MS analysis; type: ADME, organism-based; conditions: in vivo; in short: as §4
[15] = Cmax in Sprague-Dawley rat at 2 mg/kg, iv after 0.25 to 24 hrs by LC-MS/MS analysis; type: ADME, organism-based; design: dose 2 mg/kg, route intravenous; conditions: in vivo; in short: as §4
[16] = target: NAD-dependent protein deacetylase sirtuin-1 (Homo sapiens, UniProt Q96EB6); assay: Inhibition of SIRT1 (unknown origin) by FDL assay
NAD-dependent protein deacetylase sirtuin-1, sequence (Q96EB6 whole entry): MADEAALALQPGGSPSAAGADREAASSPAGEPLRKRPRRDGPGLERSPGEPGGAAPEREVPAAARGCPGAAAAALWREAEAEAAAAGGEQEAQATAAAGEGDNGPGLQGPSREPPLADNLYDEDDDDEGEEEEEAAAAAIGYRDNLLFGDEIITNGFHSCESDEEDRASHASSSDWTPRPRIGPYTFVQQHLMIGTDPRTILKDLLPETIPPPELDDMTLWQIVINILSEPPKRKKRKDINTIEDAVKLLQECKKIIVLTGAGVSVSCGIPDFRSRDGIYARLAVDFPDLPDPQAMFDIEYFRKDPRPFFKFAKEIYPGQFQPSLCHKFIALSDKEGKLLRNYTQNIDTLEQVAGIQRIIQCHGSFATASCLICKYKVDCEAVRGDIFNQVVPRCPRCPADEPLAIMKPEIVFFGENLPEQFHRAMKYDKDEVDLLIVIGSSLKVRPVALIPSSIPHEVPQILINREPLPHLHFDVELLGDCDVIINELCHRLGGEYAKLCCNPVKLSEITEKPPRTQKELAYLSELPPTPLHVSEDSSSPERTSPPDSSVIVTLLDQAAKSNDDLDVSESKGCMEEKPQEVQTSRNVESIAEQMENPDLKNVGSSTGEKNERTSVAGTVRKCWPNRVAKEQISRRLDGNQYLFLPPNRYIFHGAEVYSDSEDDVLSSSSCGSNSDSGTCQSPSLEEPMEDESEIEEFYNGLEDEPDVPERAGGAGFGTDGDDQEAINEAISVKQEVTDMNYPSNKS
In short: (§5)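 Selectivity testing by FDL assay at concentrations up to 200 µM. SIRT1-2 assays run by an outside contract provider. Values reported as IC50.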

Histone deacetylase 7 = Histone deacetylase 7 (Homo sapiens, UniProt Q8WUI4); assay: Inhibition of HDAC7 (unknown origin) by FDL assay; in short: as §5
Histone deacetylase 7, sequence (Q8WUI4 whole entry): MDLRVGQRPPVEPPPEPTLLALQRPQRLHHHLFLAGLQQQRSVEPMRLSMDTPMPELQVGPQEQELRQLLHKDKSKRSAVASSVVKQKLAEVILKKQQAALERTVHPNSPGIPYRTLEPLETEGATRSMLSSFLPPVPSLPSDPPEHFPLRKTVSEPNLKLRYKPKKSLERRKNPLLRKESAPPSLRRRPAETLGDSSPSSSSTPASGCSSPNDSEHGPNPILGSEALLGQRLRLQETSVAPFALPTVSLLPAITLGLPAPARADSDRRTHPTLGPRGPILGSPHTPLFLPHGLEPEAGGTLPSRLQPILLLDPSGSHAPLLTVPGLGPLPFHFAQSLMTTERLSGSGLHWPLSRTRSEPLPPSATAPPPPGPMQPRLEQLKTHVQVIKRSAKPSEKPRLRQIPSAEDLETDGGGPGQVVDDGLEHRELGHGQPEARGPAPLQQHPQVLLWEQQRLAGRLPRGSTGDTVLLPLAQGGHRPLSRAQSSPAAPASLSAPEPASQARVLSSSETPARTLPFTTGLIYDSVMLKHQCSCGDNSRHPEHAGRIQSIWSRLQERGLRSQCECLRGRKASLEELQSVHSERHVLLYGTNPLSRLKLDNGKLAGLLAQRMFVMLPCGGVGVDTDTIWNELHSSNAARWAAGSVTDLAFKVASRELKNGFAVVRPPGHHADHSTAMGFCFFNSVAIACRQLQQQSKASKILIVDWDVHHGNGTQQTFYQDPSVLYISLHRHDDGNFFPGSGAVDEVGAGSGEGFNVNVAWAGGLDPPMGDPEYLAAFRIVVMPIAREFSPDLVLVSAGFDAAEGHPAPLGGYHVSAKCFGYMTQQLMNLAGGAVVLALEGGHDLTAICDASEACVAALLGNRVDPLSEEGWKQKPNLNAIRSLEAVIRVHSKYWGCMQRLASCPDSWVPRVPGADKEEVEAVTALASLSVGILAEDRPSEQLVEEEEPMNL

Histone deacetylase 8 = Histone deacetylase 8 (Homo sapiens, UniProt Q9BY41); assay: Inhibition of HDAC8 (unknown origin) by FDL assay; in short: as §5
Histone deacetylase 8, sequence (Q9BY41 whole entry): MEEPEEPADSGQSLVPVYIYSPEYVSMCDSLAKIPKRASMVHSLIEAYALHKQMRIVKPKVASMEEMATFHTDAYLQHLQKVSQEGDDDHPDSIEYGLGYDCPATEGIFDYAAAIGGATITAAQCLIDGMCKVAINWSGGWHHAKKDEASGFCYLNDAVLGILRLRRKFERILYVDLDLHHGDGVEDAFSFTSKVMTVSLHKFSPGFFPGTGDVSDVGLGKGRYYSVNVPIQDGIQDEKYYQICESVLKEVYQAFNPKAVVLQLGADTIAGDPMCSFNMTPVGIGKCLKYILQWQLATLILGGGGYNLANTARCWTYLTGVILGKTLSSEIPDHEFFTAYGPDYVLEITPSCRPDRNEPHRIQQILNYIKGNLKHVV

- EC1.5 [1]: 0.58 to 0.72 µM
- EC50 [1]: 8.91 µM
- Activity [5]: Active
- inhibition [6]: Dose-dependent effect
- inhibition [7]: Active
- Activity [9]: Active
- Tmax [10]: 2 h
- AUCt [11]: 704.67 ng·mL·h
- AUC [12]: 755.57 ng·mL·h
- bioavailability [13]: 4.24%
- CL [14]: 10 mL/min/kg
- Cmax [15]: 5120 ng/mL
- IC50 [16]: 171 µM
- IC50 (Histone deacetylase 7): > 200 µM
- IC50 (Histone deacetylase 8): > 200 µM
Structure (SMILES): O=C(NC(c1ccccc1)c1ccccc1)c1cc(-c2cc3ccccc3o2)nc2ccccc12
- Activity (HepG2): Active
- Activity (SK-OV-3): Active
- inhibition (MIA PaCa-2): Dose-dependent effect
- Activity (BXPC-3 [2]): Active
- Activity (PANC-1 [3]): Active
- Activity (BXPC-3 [4]): Dose-dependent effect
- Activity (PANC-1 [8]): Dose-dependent effect
